Here are results for eleven molecules from ChEMBL document CHEMBL1926627, “Synthesis and evaluation of novel modified γ-lactam prostanoids as EP4 subtype-selective agonists” (Bioorg Med Chem, 2012).

Chain of Prostaglandin E2 receptor EP2 subtype (Q62053 whole entry): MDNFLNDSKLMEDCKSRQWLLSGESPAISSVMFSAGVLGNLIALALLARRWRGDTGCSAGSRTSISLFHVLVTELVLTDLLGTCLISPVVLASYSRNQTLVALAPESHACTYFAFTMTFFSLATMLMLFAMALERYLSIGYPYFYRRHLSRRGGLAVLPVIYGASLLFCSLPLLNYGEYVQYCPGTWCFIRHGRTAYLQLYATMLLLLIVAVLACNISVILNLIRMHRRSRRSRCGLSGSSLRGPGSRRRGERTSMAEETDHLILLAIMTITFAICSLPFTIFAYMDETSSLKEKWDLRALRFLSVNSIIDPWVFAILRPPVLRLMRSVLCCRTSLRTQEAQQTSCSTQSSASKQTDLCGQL

The target of one assay is T1, Prostaglandin E2 receptor EP3 subtype (Mus musculus, UniProt P30557).
T1 sequence (P30557 whole entry): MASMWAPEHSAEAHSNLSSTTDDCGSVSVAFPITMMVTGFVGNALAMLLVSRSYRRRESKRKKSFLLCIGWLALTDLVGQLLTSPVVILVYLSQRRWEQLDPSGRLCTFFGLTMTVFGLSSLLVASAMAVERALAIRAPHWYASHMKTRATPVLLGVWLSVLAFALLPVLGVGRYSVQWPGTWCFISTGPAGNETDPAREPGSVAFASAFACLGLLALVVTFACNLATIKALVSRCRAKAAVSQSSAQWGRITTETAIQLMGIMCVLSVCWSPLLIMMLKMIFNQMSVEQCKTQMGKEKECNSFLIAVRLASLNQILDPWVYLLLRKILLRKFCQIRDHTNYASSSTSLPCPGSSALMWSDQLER
The experiment in a line: Displacement of [3H]-PGE2 from mouse EP3 receptor expressed in CHO cells after 60 mins by liquid scintillation counter. The class given is cell-based. In a few lines:
(§1)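 Membranes from CHO cells stably expressing mouse EP1–4, incubated with 2.5 nM [³H]PGE₂ and test compound at various concentrations in 10 mM KH₂PO₄–KOH, 1 mM EDTA, 10 mM MgCl₂, 0.1 mM NaCl, pH 6.0. Incubated 25 °C, 60 min (EP1: 20 min). Filtration on GF/B, ice-cold buffer wash, scintillation counting. Nonspecific binding with excess unlabeled PGE₂. IC50 from regression curve; Ki = IC50/(1+[L]/Kd).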
In general terms: Loss of bound radioactivity is the signal in a displacement assay; it reports binding, not function.
For the molecule `O=C(O)CCCSCCN1C(=O)OC[C@@H]1/C=C/[C@@H](O)Cc1cccc(Cl)c1`, the affinity corresponds to a Ki of 630 nM.

Take `O=C(O)CCCSCCN1C(=O)OC[C@@H]1/C=C/[C@@H](O)Cc1cccc(-c2ccccc2)c1`: the Ki (usually the equilibrium dissociation constant of an inhibitor or competing ligand from its target) is above 10000 nM.

Regarding `O=C(O)CCCSCCN1C(=O)OC[C@@H]1/C=C/[C@@H](O)Cc1cccc(OC(F)(F)F)c1`, the Ki stood at 1700 nM.

For the molecule `COCc1cccc(C[C@H](O)/C=C/[C@H]2COC(=O)N2CCSCCCC(=O)O)c1`, the Ki was above 10000 nM.

With `O=C(O)CCCSCCN1C(=O)SC[C@@H]1/C=C/[C@@H](O)Cc1cccc(F)c1`, the affinity, expressed as Ki, was 1800 nM.

Turning to `O=C(O)CCCCCCN1C(=S)CC[C@@H]1/C=C/[C@@H](O)Cc1ccccc1`, affinity was put at a Ki of 2300 nM.

For `CCc1cccc(C[C@H](O)/C=C/[C@H]2CCC(=S)N2CCCCCCC(=O)O)c1`, the Ki turned out to be 2300 nM.

For `CCCc1cccc(C[C@H](O)/C=C/[C@H]2CCC(=S)N2CCCCCCC(=O)O)c1`, the affinity corresponds to a Ki of 2000 nM.

`O=C(O)CCCCCCN1C(=S)CC[C@@H]1/C=C/[C@@H](O)Cc1cccc(C(F)(F)F)c1` gave a Ki of 450 nM.

`O=C(O)CCCCCCN1C(=S)CC[C@@H]1/C=C/[C@@H](O)Cc1cccc(F)c1`: the Ki is 1700 nM.

A further assay concerns the target Prostaglandin E2 receptor EP2 subtype (Mus musculus, UniProt Q62053). The experiment in a line: Displacement of [3H]-PGE2 from mouse EP2 receptor expressed in CHO cells after 60 mins by liquid scintillation counter. Type of assay: cell-based. In outline:
as §1
With `O=C(O)CCCSCCN1C(=O)OC[C@@H]1/C=C/[C@@H](O)Cc1cccc(Cl)c1`, the Ki was above 10000 nM.

In the case of `O=C(O)CCCSCCN1C(=O)OC[C@@H]1/C=C/[C@@H](O)Cc1cccc(-c2ccccc2)c1`, the Ki was above 10000 nM.

Molecule `O=C(O)CCCSCCN1C(=O)OC[C@@H]1/C=C/[C@@H](O)Cc1cccc(OC(F)(F)F)c1` yielded an inhibitory constant (Ki) above 10000 nM.

For the molecule `COCc1cccc(C[C@H](O)/C=C/[C@H]2COC(=O)N2CCSCCCC(=O)O)c1`, the Ki was above 10000 nM.

Regarding `O=C(O)CCCSCCN1C(=O)SC[C@@H]1/C=C/[C@@H](O)Cc1cccc(F)c1`, the inhibitory constant (Ki) was above 10000 nM.

`O=C(O)CCCCCCN1C(=S)CC[C@@H]1/C=C/[C@@H](O)Cc1ccccc1` showed a Ki above 10000 nM.

`CCc1cccc(C[C@H](O)/C=C/[C@H]2CCC(=S)N2CCCCCCC(=O)O)c1` showed a Ki of 1100 nM.

Take `CCCc1cccc(C[C@H](O)/C=C/[C@H]2CCC(=S)N2CCCCCCC(=O)O)c1`: the affinity, expressed as Ki, was 6800 nM.

As to `O=C(O)CCCCCCN1C(=S)CC[C@@H]1/C=C/[C@@H](O)Cc1cccc(C(F)(F)F)c1`, the Ki is above 10000 nM.

Molecule `O=C(O)CCCCCCN1C(=S)CC[C@@H]1/C=C/[C@@H](O)Cc1cccc(F)c1` had a Ki above 10000 nM.

The target of the next assay is T2, Prostaglandin E2 receptor EP1 subtype (Mus musculus, UniProt P35375).
T2 sequence (P35375 whole entry): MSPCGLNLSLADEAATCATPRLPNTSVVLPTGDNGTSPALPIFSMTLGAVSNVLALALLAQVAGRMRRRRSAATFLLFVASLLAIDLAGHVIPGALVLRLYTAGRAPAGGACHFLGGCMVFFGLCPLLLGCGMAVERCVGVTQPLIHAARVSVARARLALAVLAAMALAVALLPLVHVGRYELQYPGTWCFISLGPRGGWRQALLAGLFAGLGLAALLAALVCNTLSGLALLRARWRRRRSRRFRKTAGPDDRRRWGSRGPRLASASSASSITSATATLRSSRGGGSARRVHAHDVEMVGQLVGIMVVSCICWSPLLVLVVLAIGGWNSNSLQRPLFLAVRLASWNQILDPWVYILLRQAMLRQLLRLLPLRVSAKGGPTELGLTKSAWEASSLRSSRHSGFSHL
Nature of the assay: Displacement of [3H]-PGE2 from mouse EP1 receptor expressed in CHO cells after 20 mins by liquid scintillation counter. The class given is cell-based. In outline:
as §1
For `O=C(O)CCCSCCN1C(=O)OC[C@@H]1/C=C/[C@@H](O)Cc1cccc(Cl)c1`, the Ki was above 10000 nM.

Regarding `O=C(O)CCCSCCN1C(=O)OC[C@@H]1/C=C/[C@@H](O)Cc1cccc(-c2ccccc2)c1`, the Ki is above 10000 nM.

As to `O=C(O)CCCSCCN1C(=O)OC[C@@H]1/C=C/[C@@H](O)Cc1cccc(OC(F)(F)F)c1`, the Ki was above 10000 nM.

As to `COCc1cccc(C[C@H](O)/C=C/[C@H]2COC(=O)N2CCSCCCC(=O)O)c1`, the Ki is above 10000 nM.

As for `O=C(O)CCCSCCN1C(=O)SC[C@@H]1/C=C/[C@@H](O)Cc1cccc(F)c1`, the Ki was above 10000 nM.

Regarding `O=C(O)CCCCCCN1C(=S)CC[C@@H]1/C=C/[C@@H](O)Cc1ccccc1`, the Ki is above 10000 nM.

`CCc1cccc(C[C@H](O)/C=C/[C@H]2CCC(=S)N2CCCCCCC(=O)O)c1` showed a Ki above 10000 nM.

Take `CCCc1cccc(C[C@H](O)/C=C/[C@H]2CCC(=S)N2CCCCCCC(=O)O)c1`: the Ki is above 10000 nM.

On to `O=C(O)CCCCCCN1C(=S)CC[C@@H]1/C=C/[C@@H](O)Cc1cccc(C(F)(F)F)c1`, for which the Ki was above 10000 nM.

`O=C(O)CCCCCCN1C(=S)CC[C@@H]1/C=C/[C@@H](O)Cc1cccc(F)c1`: the Ki was above 10000 nM.

In turn, `COCc1cccc(C[C@H](O)/C=C/[C@H]2[C@H](O)CC(=O)[C@@H]2CCSCCCC(=O)O)c1` displayed a Ki above 10000 nM.

The target of another assay is Prostaglandin E2 receptor EP4 subtype (Mus musculus, UniProt P32240). The experiment in a line: Displacement of [3H]-PGE2 from mouse EP4 receptor expressed in CHO cells after 60 mins by liquid scintillation counter. Type of assay: cell-based. In a few lines: as §1
Chain of Prostaglandin E2 receptor EP4 subtype (Mus musculus, UniProt P32240) (P32240 whole entry): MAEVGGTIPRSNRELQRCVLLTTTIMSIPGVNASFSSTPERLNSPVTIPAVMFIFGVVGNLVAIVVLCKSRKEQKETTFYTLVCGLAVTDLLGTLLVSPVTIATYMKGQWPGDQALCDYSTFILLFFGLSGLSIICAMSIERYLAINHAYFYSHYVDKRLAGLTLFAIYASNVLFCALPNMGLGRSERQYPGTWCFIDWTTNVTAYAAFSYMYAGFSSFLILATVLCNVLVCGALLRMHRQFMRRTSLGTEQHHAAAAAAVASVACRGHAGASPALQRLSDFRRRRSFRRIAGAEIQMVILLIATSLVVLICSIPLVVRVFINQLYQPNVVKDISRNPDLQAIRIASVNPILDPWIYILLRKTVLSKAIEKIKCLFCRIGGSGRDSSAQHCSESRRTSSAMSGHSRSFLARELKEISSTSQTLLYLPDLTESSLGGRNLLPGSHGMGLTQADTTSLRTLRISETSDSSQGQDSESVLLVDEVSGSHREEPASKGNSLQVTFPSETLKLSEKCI
As to `O=C(O)CCCSCCN1C(=O)OC[C@@H]1/C=C/[C@@H](O)Cc1cccc(Cl)c1`, the Ki is 1.5 nM.

Consider `O=C(O)CCCSCCN1C(=O)OC[C@@H]1/C=C/[C@@H](O)Cc1cccc(-c2ccccc2)c1`, for which the Ki was determined as 28 nM.

For the molecule `O=C(O)CCCSCCN1C(=O)OC[C@@H]1/C=C/[C@@H](O)Cc1cccc(OC(F)(F)F)c1`, the affinity corresponds to a Ki of 29 nM.

`COCc1cccc(C[C@H](O)/C=C/[C@H]2COC(=O)N2CCSCCCC(=O)O)c1` displayed a Ki of 7.2 nM.

The molecule `O=C(O)CCCSCCN1C(=O)SC[C@@H]1/C=C/[C@@H](O)Cc1cccc(F)c1` yielded a Ki of 1.5 nM.

Turning to `O=C(O)CCCCCCN1C(=S)CC[C@@H]1/C=C/[C@@H](O)Cc1ccccc1`, the Ki worked out at 1.5 nM.

The molecule `CCc1cccc(C[C@H](O)/C=C/[C@H]2CCC(=S)N2CCCCCCC(=O)O)c1` had a Ki of 0.83 nM.

For the molecule `CCCc1cccc(C[C@H](O)/C=C/[C@H]2CCC(=S)N2CCCCCCC(=O)O)c1`, the affinity, expressed as Ki, was 0.4 nM.

As to `O=C(O)CCCCCCN1C(=S)CC[C@@H]1/C=C/[C@@H](O)Cc1cccc(C(F)(F)F)c1`, the Ki amounted to 0.38 nM.

`O=C(O)CCCCCCN1C(=S)CC[C@@H]1/C=C/[C@@H](O)Cc1cccc(F)c1` registered a Ki of 0.69 nM.

In a further assay the target is Prostaglandin E2 receptor EP4 subtype (Rattus norvegicus, UniProt P43114). Nature of the assay: Agonist activity at rat EP4 receptor expressed in CHO cells assessed as cAMP production after 10 mins by radioimmunoassay. Type of assay: functional, cell-based. In a few lines: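 CHO cells expressing rat EP4 seeded at 1×10^5 cells/well and grown 2 days. Washed with MEM, then 10 min at 37 °C in MEM with 2 µM diclofenac. Preincubated 10 min at 37 °C in assay medium with 1% BSA. Test compound added, 10 min at 37 °C. Stopped with ice-cold 10% trichloroacetic acid. cAMP measured by radioimmunoassay.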
Chain of Prostaglandin E2 receptor EP4 subtype (Rattus norvegicus, UniProt P43114) (P43114 whole entry): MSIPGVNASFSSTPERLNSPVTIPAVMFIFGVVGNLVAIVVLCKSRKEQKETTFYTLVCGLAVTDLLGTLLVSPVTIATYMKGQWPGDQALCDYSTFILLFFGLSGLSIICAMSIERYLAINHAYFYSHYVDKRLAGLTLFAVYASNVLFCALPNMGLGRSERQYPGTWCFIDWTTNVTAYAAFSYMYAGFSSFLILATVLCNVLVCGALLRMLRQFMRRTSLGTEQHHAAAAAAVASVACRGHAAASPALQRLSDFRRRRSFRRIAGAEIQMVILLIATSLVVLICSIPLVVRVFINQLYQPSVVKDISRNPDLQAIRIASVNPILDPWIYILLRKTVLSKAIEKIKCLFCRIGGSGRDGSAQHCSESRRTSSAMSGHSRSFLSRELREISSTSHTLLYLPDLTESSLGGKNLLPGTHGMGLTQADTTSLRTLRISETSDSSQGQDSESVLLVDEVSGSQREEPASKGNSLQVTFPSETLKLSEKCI
(In general: Cyclic AMP is a second messenger, typically raised through Gs and lowered through Gi signalling.)
On to `O=C(O)CCCSCCN1C(=O)OC[C@@H]1/C=C/[C@@H](O)Cc1cccc(Cl)c1`, for which the EC50 (in general, the concentration giving half of the maximal effect) was 23 nM.

Turning to `O=C(O)CCCSCCN1C(=O)OC[C@@H]1/C=C/[C@@H](O)Cc1cccc(-c2ccccc2)c1`, the EC50 stood at 450 nM.

Consider `O=C(O)CCCSCCN1C(=O)OC[C@@H]1/C=C/[C@@H](O)Cc1cccc(OC(F)(F)F)c1`, for which the EC50 turned out to be 160 nM.

For the molecule `COCc1cccc(C[C@H](O)/C=C/[C@H]2COC(=O)N2CCSCCCC(=O)O)c1`, the EC50 stood at 24 nM.

Take `O=C(O)CCCSCCN1C(=O)SC[C@@H]1/C=C/[C@@H](O)Cc1cccc(F)c1`: the EC50 was determined as 5.7 nM.

Take `O=C(O)CCCCCCN1C(=S)CC[C@@H]1/C=C/[C@@H](O)Cc1ccccc1`: the EC50 amounted to 29 nM.

As for `CCc1cccc(C[C@H](O)/C=C/[C@H]2CCC(=S)N2CCCCCCC(=O)O)c1`, the EC50 was 9.4 nM.

Take `CCCc1cccc(C[C@H](O)/C=C/[C@H]2CCC(=S)N2CCCCCCC(=O)O)c1`: the EC50 was found to be 27 nM.

In the case of `O=C(O)CCCCCCN1C(=S)CC[C@@H]1/C=C/[C@@H](O)Cc1cccc(C(F)(F)F)c1`, the EC50 is 10 nM.

Take `O=C(O)CCCCCCN1C(=S)CC[C@@H]1/C=C/[C@@H](O)Cc1cccc(F)c1`: the EC50 was found to be 26 nM.

Consider `COCc1cccc(C[C@H](O)/C=C/[C@H]2[C@H](O)CC(=O)[C@@H]2CCSCCCC(=O)O)c1`, for which the EC50 is 1.4 nM.
